Compounds with a hit are over-represented: about 2.4% of the library has one in this group of screens.
SIAE inh: inhibitors of human sialic acid acetylesterase SIAE. SIAE FP-Rh probe binding, fluorescence polarization. 370,000 tested, 0.69% active. inhibition, % at 9.66 µM;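 active = inhibition above a cutoff: mean of compounds within the control limits plus 3 SD of those, cut at about 17% in these data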;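 note: 0% = plate median of compound wells and 100% = probe without SIAE protein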
HTRA1 inh: inhibitors of human serine peptidase HTRA1. Q92743. recombinant HTRA1, FP-rhodamine activity-based probe, fluorescence polarization. inhibition, % at 5.96 µM. 340,000 tested, 0.5% active. AID 504803; in the data active = inhibition above about 36%;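 note: 0% = enzyme with DMSO and 100% = wells lacking enzyme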
mABHD4 FP: inhibitors of mouse ABHD4 | purified mABHD4, FP-Rh probe fluorescence polarization | 370,000 tested, 0.54% active | Q8VD66 | inhibition, % at 8.92 µM;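 active = inhibition exceeding the mean over every tested compound plus 3 SD, cut at about 30% in these data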;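 note: 0% = plate median of compound wells and 100% = S159A mutant with DMSO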
Target sequence (Q8VD66 whole entry, looked up): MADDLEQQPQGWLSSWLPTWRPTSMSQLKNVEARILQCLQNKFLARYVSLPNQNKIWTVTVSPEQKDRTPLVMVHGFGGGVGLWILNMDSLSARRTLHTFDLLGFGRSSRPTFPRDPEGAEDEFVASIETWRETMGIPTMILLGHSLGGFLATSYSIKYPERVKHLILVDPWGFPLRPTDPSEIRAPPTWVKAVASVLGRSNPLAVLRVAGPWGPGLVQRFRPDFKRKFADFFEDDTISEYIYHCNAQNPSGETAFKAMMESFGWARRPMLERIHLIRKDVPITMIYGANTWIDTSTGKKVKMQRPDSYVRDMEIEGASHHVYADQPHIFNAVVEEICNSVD
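Assay system: Wild-type mouse ABHD4 protein | Medium: HEPES pH 7.0 buffer, 150 mM NaCl, 0.01% Pluronic F-127 | Incubation: Enzyme–compound pre-incubation 45 min, then probe 60 min, both 25 °C | Technique: Fluorescence polarization with parallel and perpendicular emission, 525/598 nm | Evaluation: % inhibition of FP-Rh probe binding versus controls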
JMJD2C inh: blocks human GASC-1 demethylase activity | Q9H3R0 | GST-JMJD2C(1-420) H3K9me3 demethylation, DELFIA europium | inhibition, % at 2.35 µM | 330,000 tested, 0.069% active;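 active = more than half of a compound's replicate wells show inhibition beyond 50%, single wells judged on their own value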;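 note: signal counts dimethyl H3K9 product captured on neutravidin plate; 0% = median of DMSO wells and 100% = 0.3 times that DMSO median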
PRMT1 inh: inhibitors of human PRMT1; Q99873; recombinant PRMT1, activity-based probe fluorescence polarization; inhibition, % at 2.79 µM; 370,000 tested, 1.3% active;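 active = inhibition above about 21% made by adding two undisclosed values, limit read from the data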
PRMT1 inh conf: PRMT1 (human) inhibition, FP confirmation; AID 687036; recombinant His-PRMT1, activity-based probe fluorescence polarization; 3,300 tested, 42% active; inhibition, % at 2.79 µM; shares compounds with PRMT1 inh;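 active = mean inhibition across replicates above the hit cutoff derived for the earlier primary screen, cut at about 22% in these data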
Active calls of the source: *; · = no result given.

SMILES | SIAE inh | HTRA1 inh | mABHD4 FP | JMJD2C inh | PRMT1 inh | PRMT1 inh conf
COc1ccc(C2CC(=O)N3CN(c4ccc(C)c(Cl)c4)CSC3=C2C#N)cc1OC (stereo not drawn) | -11 | -5 | 9 | 2 | 41* | 25*
CCOc1cc(/C=C(/C#N)c2nc3ccccc3[nH]2)ccc1Oc1ccc([N+](=O)[O-])cn1 | -30 | -8 | -2 | -2 | -5 | ·
O=C(O)c1cn(-c2ccc(F)cc2)c(=O)c2ccccc12 | 0 | 0 | 2 | 8 | -2 | ·
CCCCNC(=O)C1CCCN1C(=O)Nc1cc(C)cc(C)c1 (stereo not drawn) | 1 | · | 0 | · | -1 | ·
Cc1cc(C(=O)N2CCC2(C)C(=O)Nc2cc(C(C)(C)C)nn2C)nn1C (stereo not drawn) | -1 | · | 5 | · | 2 | ·
Nn1c(SCc2ccc([N+](=O)[O-])cc2)nnc1-c1cc(-c2ccccc2)n[nH]1 | -6 | · | -23 | · | 7 | ·
CCCOC(=O)c1c(NC(=O)C2C3C=CC(C3)C2C(=O)O)sc2c1CCC(C)C2 (stereo not drawn) | 3 | 4 | 7 | 4 | 52* | 4
C=CCNC(=O)CN(C(=O)c1csc2ccc(Cl)cc12)c1cccc(Br)c1 | 0 | · | 3 | · | -4 | ·
C=CCN1C(=O)[C@@H](CC(=O)NCc2ccccc2)[C@]2(C(=O)OCC)CCCCC/C=C/12 | 5 | · | -1 | · | 0 | ·
O=C(/C=C\c1ccco1)c1ccc(NC(=O)c2ccco2)cc1 | -11 | -37 | -8 | 7 | 19 | ·
CS(=O)(=O)N1N=C(c2cccs2)CC1c1ccco1 (stereo not drawn) | 0 | -5 | 2 | -4 | 41* | 4
C[C@H]1[C@@H](NCc2ccccc2)CC[C@@]23CCCN2C(=O)CCC[C@@H]13 | -1 | · | 0 | · | -1 | ·
N#Cc1c(N)[nH]c(=S)c(C#N)c1-c1ccccc1 | -11 | 0 | -2 | -31 | 38* | 14
NC(=O)C1(N2CCCCC2)CCN(C(=S)Nc2ccc(S(N)(=O)=O)cc2)CC1 | 2 | -2 | -7 | 12 | 27* | 36*
c1coc(-c2nc3c([nH]2)CCc2nonc2-3)c1 | -5 | 2 | 12 | -14 | 72* | 0
O=C(O)c1ccc(/C=C2\SC(=S)N(NC(=O)c3ccccc3[N+](=O)[O-])C2=O)cc1 | -8 | -2 | 13 | 8 | 29* | 1
CCCCC(=O)Nc1c(O)c2ccccc2[nH]c1=O | -1 | 4 | -3 | -13 | 31* | -3
COC(=O)C1CSC2c3ccccc3C(=O)N12 (stereo not drawn) | -3 | 1 | -9 | 2 | 32* | 21
C=CCN(Cc1ccc2c(c1)OCO2)C(C#CC1CC1)C(C)C (stereo not drawn) | 1 | · | 7 | · | 0 | ·
COc1ccc(C(C(=O)N(C)C2CCCC2)N(Cc2ccc(F)cc2)C(=O)c2csc3ccc(Cl)cc23)cc1OC (stereo not drawn) | -2 | · | -10 | · | 2 | ·
COc1ccc(CCNC(=O)c2cc(-c3ccco3)nc3ccccc23)cc1 | -10 | · | -19 | -3 | 40* | 16
COC(=O)N1C[C@H](OCc2ccc3c(c2)OCO3)[C@H]2C[C@@H]1c1ccccc1O2 | 1 | · | 5 | · | 2 | ·
O=C(N/N=C/C=C/c1ccco1)c1cccnc1 | 7 | 12 | 13 | 38 | 39* | 10
COc1ccc(-c2csc(=NCCO)n2-c2ccccc2)cc1 | 1 | 0 | -10 | -2 | 64* | -2
O=C1c2ccccc2C(=O)N1c1ccccc1 | 6 | -4 | 4 | · | 7 | ·
SMILES | SIAE inh | HTRA1 inh | mABHD4 FP | JMJD2C inh | PRMT1 inh | PRMT1 inh conf
CS/C(=N\S(=O)(=O)c1cccs1)NC(=O)CSc1nc2ccccc2s1 | -10 | 6 | -3 | 5 | 28* | 33*
Cc1ccc(F)cc1NC(=O)CSCc1nc2sc(C)c(C)c2c(=O)[nH]1 | 6 | -9 | 6 | -8 | 34* | 38*
Cc1ccc(-n2c(SCC(=O)Nc3ccc4c5c(cccc35)CC4)nc(O)c(C)c2=O)cc1 | -1 | 3 | 0 | -6 | 37* | 31*
CCc1ccc(NC(=O)COC(=O)/C=C/c2ccco2)cc1 | -4 | -6 | -9 | -3 | 28* | -1
CCn1c(C)cc(/C=C2\NC(=O)N(CC(=O)Nc3cccc(C)c3)C2=O)c1C | -3 | 2 | -12 | -7 | 1 | ·
O=c1c2ccccc2[nH]c(=S)n1CCN1CCCC1 | 2 | 4 | -3 | -2 | 1 | ·
CCCN(CCC)C1CC(=O)N(Cc2ccccc2)C1=O (stereo not drawn) | 17 | -2 | 8 | 13 | 76* | 24*

Source: PubChem BioAssay
